Assay results from ChEMBL document CHEMBL4385668, “Synthesis and in vitro anticancer activity of new gemcitabine-nucleoside analogue dimers containing methyltriazole or ester-methyltriazole linker” (Bioorg Med Chem Lett, 2019).

Legend:
U-87 MG = assay: Cytotoxicity in human U87 cells assessed as reduction in cell viability incubated for 72 hrs by SRB assay; format: functional, cell-based, U-87MG ATCC
Method in brief: (§1)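 SRB assay of cell viability in human cancer lines (HeLa, KB, A549, U87, HepG2) and normal dermal fibroblasts (HDF). IC50 values are […] of three independent experiments.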

[1] = Selectivity index, ratio of IC50 for cytotoxicity in human NHDF cells to IC50 for cytotoxicity in human HepG2 cells
Method in brief: (§2)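 Selectivity index is the IC50 in normal HDF fibroblasts divided by the IC50 in the given cancer line.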

[2] = Selectivity index, ratio of IC50 for cytotoxicity in human NHDF cells to IC50 for cytotoxicity in human HeLa cells; method in brief: as §2
NHDF = assay: Cytotoxicity in human NHDF cells assessed as reduction in cell viability incubated for 72 hrs by SRB assay; format: cell-based; method in brief: as §1
HepG2 = assay: Cytotoxicity in human HepG2 cells assessed as reduction in cell viability incubated for 72 hrs by SRB assay; format: functional, cell-based; conditions: HepG2, 72 h; method in brief: as §1
HeLa = assay: Cytotoxicity in human HeLa cells assessed as reduction in cell viability incubated for 72 hrs by SRB assay; format: functional, cell-based; method in brief: as §1
[3] = Drug metabolism in human HeLa cells assessed as 2',2'-difluoro-2'-deoxyuridine release incubated for 12 hrs by HPLC/MS method; format: ADME, cell-based
Method in brief: (§3)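 HeLa cells were incubated with the dimer at 37 °C for 12 h. Cell lysate was analysed by HPLC/MS for released gemcitabine, the deamination product dFdU and the thymidine-triazole fragment. A separately synthesized sample of the thymidine-triazole fragment was used as the reference.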

A549 = assay: Cytotoxicity in human A549 cells assessed as reduction in cell viability incubated for 72 hrs by SRB assay; format: functional, cell-based; conditions: A549, 72 h; method in brief: as §1
KB = assay: Cytotoxicity in human KB cells assessed as reduction in cell viability incubated for 72 hrs by SRB assay; format: functional, cell-based; method in brief: as §1
[4] = Drug metabolism in human HeLa cells assessed as gemcitabine release incubated for 12 hrs by HPLC/MS method; format: ADME, cell-based; method in brief: as §3
[5] = Selectivity index, ratio of IC50 for cytotoxicity in human NHDF cells to IC50 for cytotoxicity in human U87 cells; method in brief: as §2
[6] = Drug metabolism in human HeLa cells assessed as 3'-[4-(hydroxymethyl)-(1,2,3-triazol-1-yl)]-3'-deoxythymidine release incubated for 12 hrs by HPLC/MS method; format: ADME, cell-based; method in brief: as §3
[7] = Selectivity index, ratio of IC50 for cytotoxicity in human NHDF cells to IC50 for cytotoxicity in human A549 cells; method in brief: as §2
[8] = Selectivity index, ratio of IC50 for cytotoxicity in human NHDF cells to IC50 for cytotoxicity in human KB cells; method in brief: as §2

For `Cc1cn([C@H]2C[C@H](n3cc(COC(=O)Nc4ccn([C@@H]5O[C@H](CO)[C@@H](O)C5(F)F)c(=O)n4)nn3)[C@@H](CO)O2)c(=O)[nH]c1=O`, the IC50 (U-87 MG) was 1.89 µM, the “Ratio IC50” value [1] was 4.38 and the “Ratio IC50” value [2] was 4.41. The IC50 (NHDF) was 6.7 µM, the IC50 (HepG2) was 1.53 µM and the IC50 (HeLa) was 1.52 µM. The Drug metabolism [3] was “Metabolite_Notdetected”, the IC50 (A549) was 1.67 µM and the IC50 (KB) was 1.55 µM. For the same compound, the Drug metabolism [4] was “Metabolite_Detected”, the “Ratio IC50” value [5] was 3.55 and the Drug metabolism [6] was “Metabolite_Detected”. For the same compound, the “Ratio IC50” value [7] was 4.01 and the “Ratio IC50” value [8] was 4.32.
